# Experimental data: ChEMBL document CHEMBL1629436, “Synthesis and biological evaluation of new camptothecin derivatives obtained by modification of position 20” (Bioorg Med Chem, 2010)
# Active and inactive are the calls of the source. No cut-off for these calls is given here.
# Legend:
# [1] = system: yA7; assay: Cytotoxicity against mouse yA7 cells after 24 to 96 hrs by MTS assay; assay type: functional, cell-based
# Procedure, shortened: (§1)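 Mouse transgenic lines plated at 10^3 cells/well and left 24 h to attach. Drugs diluted in medium were added for 24 or 96 h. CellTiter 96 AQueous One (MTS) reagent was then added for 1 h at 37 °C, with absorbance read at 490 nm. Each condition was run in quintuplicate, and cytotoxicity was expressed as percent of controls.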
# [2] = species: Mus musculus; assay: Cytotoxicity against mouse betaD5 cells after 24 to 96 hrs by MTS assay; assay type: functional, cell-based; procedure, shortened: as §1
# [3] = system: Nucleic Acid; assay: Binding affinity to salmon testes DNA by linear flow dichroism analysis; assay type: nucleic-acid assay; settings: Salmonidae
# Procedure, shortened: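 Salmon testes DNA (1.9 × 10^-3 M) in ETN buffer (10 mM Tris, 10 mM NaCl, 1 mM EDTA, pH 7). Linear dichroism spectra were recorded at 25 °C over a range of [drug]/[DNA] ratios on a spectropolarimeter converted for LD.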
# [4] = system: A2B1; assay: Cytotoxicity against mouse A2B1 cells after 24 to 96 hrs by MTS assay; assay type: functional, cell-based; procedure, shortened: as §1
# [5] = system: yB8; assay: Cytotoxicity against mouse yB8 cells after 24 to 96 hrs by MTS assay; assay type: functional, cell-based; procedure, shortened: as §1
# [6] = system: HL-60; assay: Cytotoxicity against human HL60 cells after 72 hrs by trypan blue assay; assay type: functional, cell-based; settings: HL-60, 72 h
# Procedure, shortened: (§2)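 A-431, HeLa and HL-60 cells at 4×10^4 per well, incubated 24 h. HeLa and A-431 then received fresh medium. Graded compound concentrations were added for a further 72 h at 37 °C, 5% CO2. Viability was counted by Trypan blue exclusion. IC50 is the concentration giving 50% reduction in cell number versus control: ≥3 independent experiments, triplicate samples, mean ± SD.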
# [7] = system: HeLa; assay: Cytotoxicity against human HeLa cells after 72 hrs by trypan blue assay; assay type: functional, cell-based; procedure, shortened: as §2
# [8] = system: yA3; assay: Cytotoxicity against mouse yA3 cells after 24 to 96 hrs by MTS assay; assay type: functional, cell-based; procedure, shortened: as §1
# [9] = target: DNA topoisomerase 2-alpha (Homo sapiens) (UniProt P11388); assay: Inhibition of human recombinant topoisomerase 2alpha-mediated relaxation of supercoiled pBR322 at 50 uM after 60 mins using ethidium bromide staining by agarose gel electrophoresis
# Chain of DNA topoisomerase 2-alpha (Homo sapiens) (P11388 whole entry): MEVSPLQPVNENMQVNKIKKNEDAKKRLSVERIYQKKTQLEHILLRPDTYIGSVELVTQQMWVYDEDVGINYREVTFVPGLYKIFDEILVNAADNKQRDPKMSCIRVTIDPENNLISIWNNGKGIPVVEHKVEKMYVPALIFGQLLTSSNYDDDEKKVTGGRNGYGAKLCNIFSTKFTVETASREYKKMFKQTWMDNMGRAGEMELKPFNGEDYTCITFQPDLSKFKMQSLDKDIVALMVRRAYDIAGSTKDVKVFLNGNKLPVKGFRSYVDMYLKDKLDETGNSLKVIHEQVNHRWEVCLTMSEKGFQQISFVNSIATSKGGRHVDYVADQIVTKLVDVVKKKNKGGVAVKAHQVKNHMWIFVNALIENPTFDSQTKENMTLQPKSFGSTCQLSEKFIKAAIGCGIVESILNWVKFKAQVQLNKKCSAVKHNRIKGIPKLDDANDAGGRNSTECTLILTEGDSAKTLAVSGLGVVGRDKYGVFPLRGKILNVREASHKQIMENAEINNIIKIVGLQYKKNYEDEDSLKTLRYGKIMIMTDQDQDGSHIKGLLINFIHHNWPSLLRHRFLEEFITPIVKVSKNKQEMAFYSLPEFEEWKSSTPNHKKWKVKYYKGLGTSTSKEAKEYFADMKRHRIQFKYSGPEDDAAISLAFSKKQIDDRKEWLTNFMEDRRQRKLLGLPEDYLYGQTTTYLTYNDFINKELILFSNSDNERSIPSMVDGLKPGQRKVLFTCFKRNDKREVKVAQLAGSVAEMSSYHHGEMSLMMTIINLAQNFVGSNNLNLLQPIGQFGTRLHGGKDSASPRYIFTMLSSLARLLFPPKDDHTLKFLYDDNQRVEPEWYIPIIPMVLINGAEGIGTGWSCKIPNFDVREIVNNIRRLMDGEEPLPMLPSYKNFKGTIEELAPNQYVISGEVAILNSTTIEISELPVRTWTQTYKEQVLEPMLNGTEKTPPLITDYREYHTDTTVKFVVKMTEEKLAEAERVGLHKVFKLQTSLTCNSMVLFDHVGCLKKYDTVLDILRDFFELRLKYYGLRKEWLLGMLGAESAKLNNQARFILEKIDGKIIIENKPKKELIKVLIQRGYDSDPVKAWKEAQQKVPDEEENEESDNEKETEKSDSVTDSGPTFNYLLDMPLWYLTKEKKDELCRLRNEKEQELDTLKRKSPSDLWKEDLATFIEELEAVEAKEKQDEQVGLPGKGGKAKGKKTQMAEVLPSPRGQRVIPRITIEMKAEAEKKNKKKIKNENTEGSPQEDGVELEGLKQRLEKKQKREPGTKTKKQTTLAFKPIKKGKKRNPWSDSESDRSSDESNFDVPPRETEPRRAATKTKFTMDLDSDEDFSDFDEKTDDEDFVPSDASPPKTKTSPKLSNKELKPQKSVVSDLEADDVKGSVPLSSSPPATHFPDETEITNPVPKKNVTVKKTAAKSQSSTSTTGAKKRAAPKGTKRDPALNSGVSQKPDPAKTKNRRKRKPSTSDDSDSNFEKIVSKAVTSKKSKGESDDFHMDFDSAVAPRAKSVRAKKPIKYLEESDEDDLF
# Procedure, shortened: (§3)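 Supercoiled pBR322 (0.25 µg) with 1 U human recombinant topoisomerase IIα and test compound, 60 min at 37 °C in 20 µl reaction buffer. Stopped with SDS/bromophenol blue/glycerol plus 50 µg/mL proteinase K, 30 min at 37 °C. Separated on 1% agarose at room temperature, ethidium bromide stained (1 µg/mL, TAE), UV-visualized.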
# [10] = system: B3; assay: Cytotoxicity against mouse B3 cells after 24 to 96 hrs by MTS assay; assay type: functional, cell-based; procedure, shortened: as §1
# [11] = target: DNA topoisomerase 2-alpha (Homo sapiens) (UniProt P11388); assay: Inhibition of human recombinant topoisomerase 2alpha-mediated relaxation of supercoiled pBR322 after 60 mins using ethidium bromide staining by agarose gel electrophoresis; procedure, shortened: as §3
# [12] = system: A-431; assay: Cytotoxicity against human A431 cells after 72 hrs by trypan blue assay; assay type: functional, cell-based; settings: A-431, 72 h; procedure, shortened: as §2
# [13] = species: Mus musculus; assay: Cytotoxicity against mouse betaD10 cells after 24 to 96 hrs by MTS assay; assay type: functional, cell-based; procedure, shortened: as §1
# [14] = system: A2C12; assay: Cytotoxicity against mouse A2C12 cells after 24 to 96 hrs by MTS assay; assay type: functional, cell-based; procedure, shortened: as §1
# [15] = species: Bos taurus; assay: Inhibition of calf thymus topoisomerase 1-mediated relaxation of supercoiled pBR322 at 100 uM after 60 mins using ethidium bromide staining by agarose gel electrophoresis
# Procedure, shortened: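 Supercoiled pBR322 (0.25 µg) with 2 U calf thymus topoisomerase I and test compound, 60 min at 37 °C in 20 µl reaction buffer. Stopped with SDS/bromophenol blue/glycerol plus 50 µg/mL proteinase K, 30 min at 37 °C. Run on 1% agarose at room temperature, stained with ethidium bromide 1 µg/mL in TAE, imaged under UV.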
# [16] = system: Craf/Cmyc; assay: Cytotoxicity against mouse Craf/Cmyc cells after 24 to 96 hrs by MTS assay; assay type: functional, cell-based; procedure, shortened: as §1
# [17] = system: yD12; assay: Cytotoxicity against mouse yD12 cells after 24 to 96 hrs by MTS assay; assay type: functional, cell-based; procedure, shortened: as §1
# [18] = system: HUVEC; assay: Antiangiogenic activity in HUVEC cocultured with human PaSMC assessed as inhibition of capillary-like network formation up to 200 nM after 72 hrs; assay type: functional, cell-based
# Procedure, shortened: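 Primary HUVEC (passage 5, retrovirally labelled with RFP) and pulmonary artery vSMC (passage 5) co-seeded at 5×10^4 PaSMC plus 10×10^3 HUVEC per well in EGM-2, briefly spun at 200 g, attached 3 h. Compounds were then added at final 2–200 nM, two replicates per concentration. Networks formed over 72 h at 37 °C, 5% CO2, followed by automated imaging and image analysis of tube formation.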
# [19] = target: DNA topoisomerase 2-alpha (Homo sapiens) (UniProt P11388); assay: Inhibition of human recombinant topoisomerase 2alpha-mediated relaxation of supercoiled pBR322 at up to 100 uM after 60 mins using ethidium bromide staining by agarose gel electrophoresis; procedure, shortened: as §3
# [20] = system: yA7; assay: Induction apoptosis in mouse yA7 cells assessed as ROS production at 10 uM/L using DCFH-DA by flow cytometry relative to control; assay type: functional, cell-based
# Procedure, shortened: (§4)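 Transgenic mouse cells exposed to compound at 10 µmol/L. ROS generation was measured by flow cytometry using the probe DCFH-DA.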
# [21] = system: B3; assay: Induction apoptosis in mouse B3 cells assessed as relative caspase activity at 10 uM/L after 2 hrs by rhodamine 110 fluorescence assay; assay type: functional, cell-based
# Procedure, shortened: (§5)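 Cells were pretreated with compound (10 µmol/L) for 2 h. The cell-permeable caspase substrate (Asp)2-rhodamine 110 (10 µmol/L) was then added for 2 h more. Caspase cleavage releases fluorescent rhodamine 110, and the read-out was mean fluorescence.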
# [22] = system: yD1; assay: Induction apoptosis in mouse yD1 cells assessed as relative caspase activity at 10 uM/L after 2 hrs by rhodamine 110 fluorescence assay; assay type: functional, cell-based; procedure, shortened: as §5
# [23] = system: yD12; assay: Induction apoptosis in mouse yD12 cells assessed as relative caspase activity at 10 uM/L after 2 hrs by rhodamine 110 fluorescence assay; assay type: functional, cell-based; procedure, shortened: as §5
# [24] = system: Craf/Cmyc; assay: Induction apoptosis in mouse Craf/Cmyc cells assessed as ROS production at 10 uM/L using DCFH-DA by flow cytometry relative to control; assay type: functional, cell-based; procedure, shortened: as §4
# [25] = system: yB8; assay: Induction apoptosis in mouse yB8 cells assessed as relative caspase activity at 10 uM/L after 2 hrs by rhodamine 110 fluorescence assay; assay type: functional, cell-based; procedure, shortened: as §5
# [26] = system: yD1; assay: Induction apoptosis in mouse yD1 cells assessed as ROS production at 10 uM/L using DCFH-DA by flow cytometry relative to control; assay type: functional, cell-based; procedure, shortened: as §4
# [27] = species: Mus musculus; assay: Induction apoptosis in mouse betaD5 cells assessed as relative caspase activity at 10 uM/L after 2 hrs by rhodamine 110 fluorescence assay; assay type: functional, cell-based; procedure, shortened: as §5
# [28] = system: yD12; assay: Induction apoptosis in mouse yD12 cells assessed as ROS production at 10 uM/L using DCFH-DA by flow cytometry relative to control; assay type: functional, cell-based; procedure, shortened: as §4
# [29] = system: A2B1; assay: Induction apoptosis in mouse A2B1 cells assessed as relative caspase activity at 10 uM/L after 2 hrs by rhodamine 110 fluorescence assay; assay type: functional, cell-based; procedure, shortened: as §5
# [30] = system: yA3; assay: Induction apoptosis in mouse yA3 cells assessed as relative caspase activity at 10 uM/L after 2 hrs by rhodamine 110 fluorescence assay; assay type: functional, cell-based; procedure, shortened: as §5
# [31] = species: Mus musculus; assay: Induction apoptosis in mouse betaD10 cells assessed as relative caspase activity at 10 uM/L after 2 hrs by rhodamine 110 fluorescence assay; assay type: functional, cell-based; procedure, shortened: as §5
# [32] = species: Mus musculus; assay: Induction apoptosis in mouse betaD5 cells assessed as ROS production at 10 uM/L using DCFH-DA by flow cytometry relative to control; assay type: functional, cell-based; procedure, shortened: as §4
# [33] = system: yA3; assay: Induction apoptosis in mouse yA3 cells assessed as ROS production at 10 uM/L using DCFH-DA by flow cytometry relative to control; assay type: functional, cell-based; procedure, shortened: as §4
# [34] = system: A2C12; assay: Induction apoptosis in mouse A2C12 cells assessed as relative caspase activity at 10 uM/L after 2 hrs by rhodamine 110 fluorescence assay; assay type: functional, cell-based; procedure, shortened: as §5
# [35] = system: B3; assay: Induction apoptosis in mouse B3 cells assessed as ROS production at 10 uM/L using DCFH-DA by flow cytometry relative to control; assay type: functional, cell-based; procedure, shortened: as §4
# [36] = system: yA7; assay: Induction apoptosis in mouse yA7 cells assessed as relative caspase activity at 10 uM/L after 2 hrs by rhodamine 110 fluorescence assay; assay type: functional, cell-based; procedure, shortened: as §5
# [37] = species: Mus musculus; assay: Induction apoptosis in mouse betaD10 cells assessed as ROS production at 10 uM/L using DCFH-DA by flow cytometry relative to control; assay type: functional, cell-based; procedure, shortened: as §4
# [38] = system: yB8; assay: Induction apoptosis in mouse yB8 cells assessed as ROS production at 10 uM/L using DCFH-DA by flow cytometry relative to control; assay type: functional, cell-based; procedure, shortened: as §4
# [39] = system: Craf/Cmyc; assay: Induction apoptosis in mouse Craf/Cmyc cells assessed as relative caspase activity at 10 uM/L after 2 hrs by rhodamine 110 fluorescence assay; assay type: functional; procedure, shortened: as §5
# [40] = system: A2B1; assay: Induction apoptosis in mouse A2B1 cells assessed as ROS production at 10 uM/L using DCFH-DA by flow cytometry relative to control; assay type: functional, cell-based; procedure, shortened: as §4
# [41] = system: A2C12; assay: Induction apoptosis in mouse A2C12 cells assessed as ROS production at 10 uM/L using DCFH-DA by flow cytometry relative to control; assay type: functional, cell-based; procedure, shortened: as §4
smiles,measurement,setting,value
CC[C@@]1(OC(=O)NCCNC(=O)CCSSCCC(=O)NCCNC(=O)O[C@]2(CC)C(=O)OCc3c2cc2n(c3=O)Cc3cc4ccccc4nc3-2)C(=O)OCc2c1cc1n(c2=O)Cc2cc3ccccc3nc2-1,Activity,[1],Active
same,Activity,[2],Active
same,Activity,[3],inactive
same,Activity,[4],Active
same,Activity,[5],Active
same,IC50,[6],0.92 µM
same,IC50,[7],0.7 µM
same,Activity,[8],Active
same,inhibition,[9],Active
same,Activity,[10],Active
same,Activity,[11],Dose-dependent effect
same,IC50,[12],0.15 µM
same,Activity,[13],Active
same,Activity,[14],Active
same,Activity,[15],inactive
same,Activity,[16],Active
same,Activity,[17],Active
CC[C@@]1(OC(=O)NCCN2C(=O)CCCSSCCCC2=O)C(=O)OCc2c1cc1n(c2=O)Cc2cc3ccccc3nc2-1,Activity,[1],Active
same,Activity,[2],Active
same,Activity,[3],inactive
same,Activity,[18],inactive
same,Activity,[4],Active
same,Activity,[5],Active
same,IC50,[6],1.55 µM
same,IC50,[7],0.57 µM
same,Activity,[19],inactive
same,Activity,[8],Active
same,Activity,[10],Active
same,IC50,[12],1.21 µM
same,Activity,[13],Active
same,Activity,[14],Active
same,Activity,[15],inactive
same,Activity,[16],Active
same,Activity,[17],Active
CC[C@@]1(OC(=O)NCCN2C(=O)CSSCC2=O)C(=O)OCc2c1cc1n(c2=O)Cc2cc3ccccc3nc2-1,Activity,[3],inactive
same,Activity,[19],inactive
CC[C@@]1(OC(=O)NCCN2C(=O)CCCCCCCCC2=O)C(=O)OCc2c1cc1n(c2=O)Cc2cc3ccccc3nc2-1,Activity,[1],Active
same,Activity,[20],inactive
same,Activity,[21],inactive
same,Activity,[22],inactive
same,Activity,[23],inactive
same,Activity,[24],inactive
same,Activity,[2],Active
same,Activity,[3],inactive
same,Activity,[25],inactive
same,Activity,[4],Active
same,Activity,[5],Active
same,Activity,[26],inactive
same,Activity,[27],inactive
same,Activity,[28],inactive
same,IC50,[6],12.2 µM
same,Activity,[29],inactive
same,Activity,[30],inactive
same,Activity,[31],inactive
same,Activity,[32],inactive
same,Activity,[33],inactive
same,IC50,[7],8.3 µM
same,Activity,[19],inactive
same,Activity,[8],Active
same,Activity,[34],inactive
same,Activity,[10],Active
same,Activity,[35],inactive
same,Activity,[36],inactive
same,IC50,[12],1.88 µM
same,Activity,[13],Active
same,Activity,[14],Active
same,Activity,[15],inactive
same,Activity,[37],inactive
same,Activity,[38],inactive
same,Activity,[39],inactive
same,Activity,[40],inactive
same,Activity,[16],Active
same,Activity,[41],inactive
same,Activity,[17],Active
CC[C@@]1(OC(=O)NCCNC(=O)CSSCC(=O)NCCNC(=O)O[C@]2(CC)C(=O)OCc3c2cc2n(c3=O)Cc3cc4ccccc4nc3-2)C(=O)OCc2c1cc1n(c2=O)Cc2cc3ccccc3nc2-1,Activity,[3],inactive
same,Activity,[19],inactive
